UCH37 inh – inhibitors of human UCH37 deubiquitinase, primary screen, biochemical, Ub-AMC cleavage, fluorescence. purified proteasome/UCH37. 330,000 compounds, 0.33% hits. Ubiquitin carboxyl-terminal hydrolase isozyme L5 (Homo sapiens), Q9Y5K5. inhibition, % (no concentration beside the values);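 active = mean inhibition over replicate wells above about 20%, limit read from the data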
Target sequence (Q9Y5K5 whole entry, looked up): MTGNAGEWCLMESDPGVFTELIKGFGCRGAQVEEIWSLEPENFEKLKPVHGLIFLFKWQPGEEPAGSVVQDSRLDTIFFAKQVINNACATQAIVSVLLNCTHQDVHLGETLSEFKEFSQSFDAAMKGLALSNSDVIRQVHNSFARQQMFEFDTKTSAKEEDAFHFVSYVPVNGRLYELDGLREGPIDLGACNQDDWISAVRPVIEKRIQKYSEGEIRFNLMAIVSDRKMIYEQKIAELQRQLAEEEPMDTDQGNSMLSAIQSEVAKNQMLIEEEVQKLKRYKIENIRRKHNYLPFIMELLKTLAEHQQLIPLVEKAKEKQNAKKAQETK
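Signal – fluorescence, ex 355 nm, em 460 nm · System – Proteasome-bound UCH37 · Input – 0.15 nM proteasome as dispensed · Timing – 30 min preincubation with enzyme, 25 min cleavage at room temperature · Read-out basis – percent inhibition of cleavage signal versus uninhibited and no-proteasome wells · Medium – Tris-HCl pH 7.4 with ATP-MgCl2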
FAS TE block – FAS thioesterase domain inhibitors, primary screen, biochemical, fluorescence intensity, uHTS; inhibition, % at 15 µM; 360,000 compounds, 0.67% hits; recombinant FAS-TE, OMFH fluorogenic substrate, fluorescence endpoint; Fatty acid synthase (Homo sapiens), P49327; AID 602261, 2012;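 active = compounds whose normalised, plate-corrected inhibition of enzyme fluorescence in the single-dose primary screen is 50% or more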
M18AAP inhibitor – PfM18AAP inhibitors, malaria aminopeptidase, primary screen, biochemical, QFRET, recombinant enzyme | M18 aspartyl aminopeptidase (Plasmodium falciparum 3D7) | H-Glu-NHMec fluorogenic cleavage | inhibition, % at 7.35 µM | 290,000 compounds, 1.2% hits;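 active = inhibition above the campaign mean inhibition over all tested compounds plus 3 SD, cut at about 28% in these data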
Rtt109 Vps75 – inhibitors of C. albicans Rtt109/Vps75 HAT, primary screen, biochemical, ThioGlo CoA-SH fluorescence, plate reader | Histone acetyltransferase RTT109 (Candida albicans (strain SC5314 / ATCC MYA-2876)), … | purified Rtt109/Vps75, 4 h | inhibition, % at 34.9 µM | 330,000 compounds, 0.16% hits | AID 540336, 2011;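 active = inhibition of at least 50% in every replicate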
HDAC3 inh – HDAC3 deacetylase inhibitors, primary screen, biochemical, fluorescence, cell-free homogeneous. recombinant HDAC3, fluorogenic peptide/trypsin coupled. inhibition, % at 8.3 µM. 320,000 compounds, 0.15% hits. AID 2718, 2010; in the data active = inhibition above about 26%, passing the limit was not always enough
ALR inh – inhibitors of human ALR sulfhydryl oxidase, primary screen, biochemical, H2O2 detection, HRP-luminol luminescence, single point; inhibition, % (concentration not given with the values); AID 485317, 2010; purified ALR, DTT oxidation; 290,000 compounds, 3.8% hits; FAD-linked sulfhydryl oxidase ALR (Homo sapiens), P55789;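 active = mean replicate inhibition above about 79%, with every replicate also reaching it, limit read from the data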
Target sequence (P55789 whole entry, looked up): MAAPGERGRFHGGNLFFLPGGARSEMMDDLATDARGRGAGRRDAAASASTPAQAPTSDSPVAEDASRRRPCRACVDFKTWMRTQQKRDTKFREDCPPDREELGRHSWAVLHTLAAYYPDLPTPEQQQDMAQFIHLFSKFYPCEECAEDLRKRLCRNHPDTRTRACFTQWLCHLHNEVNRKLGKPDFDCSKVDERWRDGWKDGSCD
FAS-TE inh conf – FAS thioesterase domain inhibitors, confirmation, biochemical, fluorescence intensity, single concentration; shares compounds with FAS TE block; recombinant FAS-TE, OMFH fluorogenic substrate; inhibition, % at 15 µM; 2,300 compounds, 45% hits; AID 624325, 2012;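 active = compounds inhibiting the enzyme by at least 50% at 15 µM in any one of the replicates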
A number is an active result; . = inactive; / = no result shown. Hits are enriched below; roughly 4.6% of the tested compounds scored in any of these assays.

SMILES	UCH37 inh	FAS TE block	M18AAP inhibitor	Rtt109 Vps75	HDAC3 inh	ALR inh	FAS-TE inh conf
Cc1ccc(C2CC(c3cccs3)=NN2C(=O)CSc2nc(=O)n3cc(C)ccc3n2)cc1 (stereo unspecified)	.	51	/	.	/	/	.
O=C(Nc1ccc(Cc2ccncc2)cc1)c1cc([N+](=O)[O-])ccc1N1CCOCC1	.	82	.	.	.	/	88
O=[N+]([O-])c1ccc(CSc2ccc(S(=O)(=O)N3CCCC3)cn2)cc1	.	58	/	.	.	/	54
CCOC(=O)C(C#N)=NNc1ccc(S(=O)(=O)N2CCc3ccccc32)cc1	.	/	/	/	/	/	/
N#Cc1c(-c2ccccc2)c(-c2ccccc2)nn(CC(=O)NNC(=O)Nc2ccc(Cl)cc2)c1=O	.	76	.	.	.	.	78
COc1ccc(CN(CCC(c2ccccc2)c2ccc(OC(C)C)cc2)C(=O)CCl)cc1OC (stereo unspecified)	.	52	.	.	.	.	.
O=C1OCCN1C(=O)[C@H]1[C@H](c2ccc(Cl)cc2)C(c2ccc(F)cc2)=NN1c1ccc(Br)cc1	.	87.7	/	.	/	/	.
O=C1NC(=S)S/C1=C\c1cc2ccccc2nc1N1CCCCC1	.	69	.	.	.	97	51
CC(=O)NC(c1ccc(Cl)cc1)c1ccc2cccnc2c1O (stereo unspecified)	.	.	/	.	/	/	/
O=C(CCCOc1ccc(Cl)cc1Cl)NN=Cc1cccc([N+](=O)[O-])c1	.	/	/	/	/	/	/
CC(C)NC(=O)c1cc2n(n1)C(C(F)(F)F)CC(c1ccco1)N2 (stereo unspecified)	.	.	.	.	.	.	/
O=C(CSCc1ccc(Cl)cc1)NCCSCc1ccco1	.	.	.	.	.	.	/
CCCn1c(=S)[nH]c2cc(C(=O)N3CCN(c4ccc(F)cc4)CC3)ccc2c1=O	/	55	/	/	/	/	.
Cc1ccc2nc3n(c2c1)CCCN3	.	.	/	.	.	.	/
COc1ccccc1NC(=O)COc1ccc(C=NNC(=O)c2cccnc2)cc1	.	/	/	/	/	/	/
CN(C(=NS(=O)(=O)c1ccccc1)C(F)(F)F)c1ccccc1	.	/	/	/	/	/	/
CC(C)COc1ccc(-c2nn(-c3ccccc3)cc2/C=C2/SC(=S)N(CC(=O)O)C2=O)cc1	22	78	.	.	.	97	.
O=C(CCCc1ccccc1)Nc1cccc([N+](=O)[O-])c1	.	66	.	.	.	/	60
CC(CC(=O)Nc1ccccc1C#N)=NNC(=O)c1ccncc1	.	/	/	/	/	/	/
O=c1oc2ccccc2nc1/C=C(\O)c1ccc(Br)cc1	.	.	.	.	.	.	/
CC(C)COc1ccc(C(=O)N/C(=C/c2cccc([N+](=O)[O-])c2)C(=O)O)cc1	.	57	.	.	.	.	59
Cc1cc(=O)[nH]c(SCC(=O)NCCc2ccccc2)n1	.	.	.	.	.	.	/
CCOC(=O)CN(C(=O)COc1nc(-c2ccccc2)cc(C)c1C#N)c1ccccc1	.	59	.	.	.	.	.
O=C(Oc1ccc(N(Cc2cccs2)C2=NS(=O)(=O)c3ccccc32)cc1)c1ccccc1	.	60	.	.	69	.	.
C/C(=N\NS(=O)(=O)c1ccc(Cl)c([N+](=O)[O-])c1)c1cc2ccccc2o1	/	54	.	.	.	.	59
SMILES	UCH37 inh	FAS TE block	M18AAP inhibitor	Rtt109 Vps75	HDAC3 inh	ALR inh	FAS-TE inh conf
CC(=O)Nc1ccc(-c2csc(NN=C(C)c3ccccc3)n2)cc1	.	/	/	/	/	/	/
COc1cc2c(C)nc3onc(-c4ccccc4)c3c2cc1OC	.	69.9	.	.	.	.	45.1
CC1(C)c2ssc(=S)c2-c2ccccc2N1C(=O)c1ccco1	.	.	.	.	.	/	/
Cc1ccc(-c2cc(C(F)F)n3ncc(C(=O)N4CCc5ccccc54)c3n2)cc1	.	52.4	.	.	.	.	.
CSc1nnc(C(C)(C)C)c(=O)n1N=Cc1ccc(Cl)cc1	.	/	/	/	/	/	/
O=c1c2ccccc2c(C=NCc2ccccn2)c(O)n1-c1ccccc1	.	.	.	.	.	.	/
COc1ccc(NC(=O)CC(C)=NNC(=O)C(=O)NC(C)C)c(OC)c1	.	/	/	/	/	/	/
Cc1cc(O)c2c(=NN)c(-c3csc(C)n3)coc2c1	.	/	/	/	/	/	/
CCCCC(=O)c1ccc(O)cc1	.	.	.	.	.	.	/
COC(=O)C1=C(C)N=c2sc(=Cc3ccoc3)c(=O)n2C1c1ccccc1 (stereo unspecified)	.	/	/	/	/	/	/
N#Cc1ccc(Sc2nc3ccccc3[nH]2)cc1C#N	.	74	.	.	.	.	85
COc1ccc(Br)cc1C=NNC(=O)c1cccc(S(=O)(=O)N2CCOCC2)c1	.	/	/	/	/	/	/
COc1ccc(C2=NN(C(=O)c3ccc(Cl)c([N+](=O)[O-])c3)C(c3ccccc3)C2)cc1 (stereo unspecified)	.	56	.	.	.	.	.
COc1cc(C=NNc2ccccc2)ccc1OC(=O)c1cccs1	.	/	/	/	/	/	/
CCc1c(C(=O)NN=Cc2ccc(OCc3ccc(F)cc3)c(OC)c2)nnn1-c1nonc1N	.	/	/	/	/	/	/
CC(C)c1ccc(CSc2ccc(S(=O)(=O)N3CCOCC3)cn2)cc1	.	69	/	.	.	.	36
COc1ccc([N+](=O)[O-])cc1NC(=O)Nc1ccccc1	.	58	.	.	/	/	62
Cc1ccn2c(=O)nc(SCC(=O)N3N=C(c4cccs4)CC3c3ccc(F)cc3)nc2c1 (stereo unspecified)	.	54	/	.	.	.	46
CCCN1CN(CCc2ccccc2)CNC1=S	.	.	.	.	.	.	/
O=C(CN(CCc1ccccc1)S(=O)(=O)c1ccc(Cl)cc1)NN=Cc1ccc2c(c1)OCO2	.	/	/	/	/	/	/
CCOC(=O)CN(C(=O)COc1nc(-c2ccccc2)cc(C)c1C#N)c1cccc(OC)c1	.	52	.	.	.	.	.
CC1CC(=NNC(=S)NC(C)C)CC(C)(C)C1 (stereo unspecified)	.	/	/	/	/	/	/
CCC(C)NC(=O)CSc1nc2c(sc(=S)n2Cc2ccco2)c(=O)n1-c1ccccc1 (stereo unspecified)	.	51	.	.	.	.	53
COc1ccc(-c2nn(-c3ccccc3)cc2C(=O)N2CCN(S(=O)(=O)c3ccccc3[N+](=O)[O-])CC2)cc1	.	78.5	/	.	/	/	.
